Measured values taken from ChEMBL document CHEMBL4680083, “Identification of Tricyclic Agonists of Sphingosine-1-phosphate Receptor 1 (S1P) Employing Ligand-Based Drug Design” (J Med Chem, 2016).
Calls of active or inactive are those of the source. The calls are words filed in the database; no cut-off is given here.

What was measured:
Rattus norvegicus [1] = experiment: Reduction in circulating lymphocytes count in Lewis rat blood at 1 mg/kg, po measured at 4 hrs by hematology analyzer based analysis; format: functional; parameters: scale not given: the % may be the effect or the level left
Method in brief: (§1)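 Lewis rats were given an oral dose as a solution or suspension in PEG300, with controls receiving vehicle only. Blood was taken by retro-orbital bleeding under isoflurane at 4 and 24 h. Lymphocytes were counted on a hematology analyzer. Reduction is relative to the vehicle group, averaged over the animals in each group (n = 3−4).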

[2] = Plasma concentration in Lewis rat at 1 mg/kg, po measured at 4 hr; format: ADME, organism-based; settings: Lewis, plasma
Method in brief: (§2)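 Lewis rats received a single oral 1.0 mg/kg dose as solution or suspension in PEG300. Blood was drawn retro-orbitally under isoflurane at 4 h and 24 h, within the blood lymphocyte reduction study. n = 3−4 per group, group mean reported.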

Rattus norvegicus [3] = experiment: Reduction in circulating lymphocytes count in Lewis rat blood at 1 mg/kg, po measured at 24 hrs by hematology analyzer based analysis; format: functional; parameters: scale not given: the % may be the effect or the level left; method in brief: as §1
[4] = Plasma concentration in Lewis rat at 1 mg/kg, po measured at 24 hrs; format: ADME, organism-based; settings: Lewis, plasma; method in brief: as §2
Rattus norvegicus [5] = experiment: Reduction in circulating lymphocytes count in Lewis rat blood assessed as effective dose administered orally measured at 4 to 24 hrs by hematology analyzer based analysis; format: functional; settings: po, time 4-24 hrs
Rattus norvegicus [6] = experiment: Reduction in circulating lymphocytes count in Lewis rat blood administered orally measured at 4 to 24 hrs by hematology analyzer based analysis; format: functional, organism-based; method in brief: as §1
[7] = biological target: T1, Sphingosine 1-phosphate receptor 1 (Homo sapiens, UniProt P21453); experiment: Agonist activity at human S1P1 expressed in CHO cell membranes assessed as stimulation of [35S]-GTPgamma-S binding measured after 45 mins by liquid scintillation counting method relative to control; settings: Cell membrane, filed as agonist
T1 sequence (P21453 whole entry): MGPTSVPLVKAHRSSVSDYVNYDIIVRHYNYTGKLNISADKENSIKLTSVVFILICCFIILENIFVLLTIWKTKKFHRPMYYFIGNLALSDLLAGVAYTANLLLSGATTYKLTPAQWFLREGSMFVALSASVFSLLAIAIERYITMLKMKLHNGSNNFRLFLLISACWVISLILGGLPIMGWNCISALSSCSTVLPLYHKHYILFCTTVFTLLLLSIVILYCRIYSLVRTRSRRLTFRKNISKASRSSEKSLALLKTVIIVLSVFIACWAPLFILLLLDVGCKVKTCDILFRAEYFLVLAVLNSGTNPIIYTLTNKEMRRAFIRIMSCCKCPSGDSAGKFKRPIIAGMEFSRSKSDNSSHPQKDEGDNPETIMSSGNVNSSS
Method in brief: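 S1P1/CHO cell membranes at 3 μg protein/well with 3-fold compound dilutions. [35S]GTPγS 0.2 nM final, 45 min at room temperature. Filter-plate capture, water washes, scintillation counting. EC50 taken at 50% of each compound's own Ymax.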

[8] = biological target: T1, Sphingosine 1-phosphate receptor 1; experiment: Agonist activity at human S1P1 assessed as stimulation of cAMP accumulation relative to control; format: functional; settings: filed as agonist
[9] = Protein binding in dog assessed as bound fraction; format: ADME, Canis lupus familiaris; settings: read-out: PB (converted)
[10] = Protein binding in monkey assessed as bound fraction; format: ADME, Macaca mulatta; settings: rhesus monkey; read-out: PB (converted)
[11] = biological target: Voltage-gated inwardly rectifying potassium channel KCNH2 (Homo sapiens, UniProt Q12809); experiment: Inhibition of human ERG by patch clamp assay
Chain of Voltage-gated inwardly rectifying potassium channel KCNH2 (Q12809 whole entry): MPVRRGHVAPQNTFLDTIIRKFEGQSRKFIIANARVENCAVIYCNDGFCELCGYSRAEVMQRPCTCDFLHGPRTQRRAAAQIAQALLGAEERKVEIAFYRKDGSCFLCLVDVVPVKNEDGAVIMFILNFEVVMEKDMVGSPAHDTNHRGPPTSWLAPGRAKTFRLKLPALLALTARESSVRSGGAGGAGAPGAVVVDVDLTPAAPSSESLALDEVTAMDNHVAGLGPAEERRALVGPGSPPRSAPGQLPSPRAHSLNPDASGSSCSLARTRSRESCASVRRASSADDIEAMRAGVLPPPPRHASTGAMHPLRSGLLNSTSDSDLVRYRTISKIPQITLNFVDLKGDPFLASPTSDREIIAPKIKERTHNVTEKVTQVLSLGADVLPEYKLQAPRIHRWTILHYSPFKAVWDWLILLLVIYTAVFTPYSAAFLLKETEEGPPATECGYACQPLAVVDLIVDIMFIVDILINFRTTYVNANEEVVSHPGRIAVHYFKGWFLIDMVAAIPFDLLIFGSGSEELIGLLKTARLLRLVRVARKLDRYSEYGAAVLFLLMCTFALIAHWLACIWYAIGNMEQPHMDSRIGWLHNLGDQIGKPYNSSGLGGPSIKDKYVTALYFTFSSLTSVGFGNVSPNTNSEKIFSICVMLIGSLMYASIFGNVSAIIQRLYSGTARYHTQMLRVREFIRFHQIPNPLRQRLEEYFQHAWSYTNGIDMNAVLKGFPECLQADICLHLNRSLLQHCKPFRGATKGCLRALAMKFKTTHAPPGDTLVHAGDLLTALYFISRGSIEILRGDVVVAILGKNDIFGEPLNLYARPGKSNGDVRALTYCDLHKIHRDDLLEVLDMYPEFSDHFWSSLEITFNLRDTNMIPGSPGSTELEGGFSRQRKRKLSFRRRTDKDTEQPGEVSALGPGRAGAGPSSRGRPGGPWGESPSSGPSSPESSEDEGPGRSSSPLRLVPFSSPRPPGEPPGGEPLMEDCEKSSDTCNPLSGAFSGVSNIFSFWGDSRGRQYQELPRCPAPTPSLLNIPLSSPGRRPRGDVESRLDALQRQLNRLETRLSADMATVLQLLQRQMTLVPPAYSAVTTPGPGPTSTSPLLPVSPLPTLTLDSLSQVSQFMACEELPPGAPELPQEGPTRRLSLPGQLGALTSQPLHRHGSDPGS

Cytochrome P450 2C8 = biological target: T2, Cytochrome P450 2C8 (Homo sapiens, UniProt P10632); experiment: Inhibition of CYP2C8 (unknown origin); format: ADME
T2 sequence (P10632 whole entry): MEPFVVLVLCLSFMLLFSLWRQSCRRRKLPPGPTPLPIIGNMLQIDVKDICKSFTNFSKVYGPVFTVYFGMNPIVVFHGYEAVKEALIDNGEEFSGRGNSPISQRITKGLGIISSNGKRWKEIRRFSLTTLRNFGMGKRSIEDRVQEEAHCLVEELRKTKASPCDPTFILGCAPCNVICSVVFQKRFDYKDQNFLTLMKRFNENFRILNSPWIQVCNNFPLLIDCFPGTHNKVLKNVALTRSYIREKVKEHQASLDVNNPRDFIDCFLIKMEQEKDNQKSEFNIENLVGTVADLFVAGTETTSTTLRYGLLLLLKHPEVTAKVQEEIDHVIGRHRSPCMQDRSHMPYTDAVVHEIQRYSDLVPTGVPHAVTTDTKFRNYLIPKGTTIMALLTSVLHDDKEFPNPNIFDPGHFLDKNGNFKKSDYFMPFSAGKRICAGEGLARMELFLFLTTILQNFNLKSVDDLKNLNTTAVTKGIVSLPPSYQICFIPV

[12] = Metabolic stability in human assessed as half-life; format: ADME
[13] = Metabolic stability in dog assessed as half-life; format: ADME, Canis lupus familiaris
[14] = Cmax in mouse at 5 mg/kg, po or 2 mg/kg, iv; format: ADME, organism-based; parameters: dose 5 mg/kg; settings: in vivo
[15] = Cmax in rat at 1 mg/kg, po or 1 mg/kg, iv; format: ADME, organism-based; parameters: dose 1 mg/kg; settings: in vivo
[16] = Cmax in dog at 0.1 mg/kg, po or 0.1 mg/kg, iv; format: ADME, organism-based, Canis lupus familiaris; parameters: dose 0.1 mg/kg; settings: in vivo
[17] = Tmax in cynomolgus monkey at 0.5 mg/kg, po or 0.5 mg/kg, iv; format: ADME, organism-based, Macaca fascicularis; settings: in vivo
[18] = Tmax in dog at 0.1 mg/kg, po or 0.1 mg/kg, iv; format: ADME, organism-based, Canis lupus familiaris; settings: in vivo
[19] = AUC in mouse at 5 mg/kg, po; format: ADME, organism-based; parameters: dose 5 mg/kg; settings: in vivo
[20] = AUC in dog at 0.1 mg/kg, po; format: ADME, organism-based, Canis lupus familiaris; parameters: dose 0.1 mg/kg; settings: in vivo
[21] = Half-life in cynomolgus monkey at 0.5 mg/kg, po or 0.5 mg/kg, iv; format: ADME, organism-based, Macaca fascicularis; settings: in vivo
[22] = Clearance in rat at 1 mg/kg, po or 1 mg/kg, iv; format: ADME, organism-based; settings: in vivo
[23] = Volume of distribution at steady state in dog at 0.1 mg/kg, po or 0.1 mg/kg, iv; format: ADME, organism-based, Canis lupus familiaris; settings: in vivo, read-out: Vdss
[24] = Oral bioavailability in mouse at 5 mg/kg; format: ADME, organism-based; settings: in vivo
[25] = Oral bioavailability in cynomolgus monkey at 0.5 mg/kg; format: ADME, organism-based, Macaca fascicularis; settings: in vivo
Rattus norvegicus [26] = experiment: Antiarthritic activity in Lewis rat model of Complete Freund's adjuvant-induced arthritis at 0.03 mg/kg, po QD administered for 21 days after CFA injection and measured weekly three times upto day 21 by water displacement plethysmometry; format: functional, organism-based; settings: time 21.0 day
Method in brief: (§3)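 Male Lewis rats, 200−225 g, n = 8 per group. Immunized at the tail base with 100 μL of 10 mg/mL ground Mycobacterium butyricum in incomplete Freund's adjuvant. Oral dosing once daily in PEG300 vehicle from the day of immunization for 21 days, at 0.03, 0.1 or 1.0 mg/kg. Dexamethasone 0.1 mg/kg PO QD as positive control. Paw volume by water displacement plethysmometry, day 7 to day 21.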

Rattus norvegicus [27] = experiment: Antiarthritic activity in Lewis rat model of Complete Freund's adjuvant-induced arthritis assessed as reduction in paw swelling at 0.1 mg/kg, po qd administered for 21 days after CFA injection and measured weekly three times upto day 21 by water displacement plethysmometry; format: functional; parameters: scale not given: the % may be the effect or the level left; settings: time 21 day; method in brief: as §3

**Q.** For `O=C(O)C1CN(Cc2ccc3c(c2)CCc2c-3noc2-c2onc(-c3ccccc3)c2C(F)(F)F)C1`, which Activity (Rattus norvegicus [1]) is on record?
**A.** 83%

**Q.** And the concentration at 4 h [2]?
**A.** 55 nM

**Q.** And the Activity (Rattus norvegicus [3])?
**A.** 80%

**Q.** And the concentration at 24 h [4]?
**A.** 13 nM

**Q.** What about the ED50 (Rattus norvegicus [5]) of the same molecule?
**A.** 0.05 mg/kg

**Q.** And the EC50 (Rattus norvegicus [6])?
**A.** 2.5 nM

**Q.** And the Emax [7]?
**A.** 95%

**Q.** What about the Emax [8] of the same molecule?
**A.** 93%

**Q.** And the fraction unbound [9]?
**A.** 0.005

**Q.** What about the fraction unbound [10] of the same molecule?
**A.** 0.005

**Q.** What about the IC50 [11] of the same molecule?
**A.** 2000 nM

**Q.** What about the IC50 (Cytochrome P450 2C8) of the same molecule?
**A.** 14000 nM

**Q.** And the half-life [12]?
**A.** > 2 h

**Q.** What about the half-life [13] of the same molecule?
**A.** > 2 h

**Q.** And the Cmax [14]?
**A.** 3600 nM

**Q.** And the Cmax [15]?
**A.** 140 nM

**Q.** What about the Cmax [16] of the same molecule?
**A.** 90 nM

**Q.** What about the Tmax [17] of the same molecule?
**A.** 4 h

**Q.** What about the Tmax [18] of the same molecule?
**A.** 8 h

**Q.** What about the AUC [19] of the same molecule?
**A.** 30.3 µM·h

**Q.** And the AUC [20]?
**A.** 2.3 µM·h

**Q.** And the half-life [21]?
**A.** 18 h

**Q.** What about the clearance [22] of the same molecule?
**A.** 8.5 mL/min/kg

**Q.** And the Vd [23]?
**A.** 2.5 L/kg

**Q.** What about the F [24] of the same molecule?
**A.** 80%

**Q.** And the bioavailability [25]?
**A.** 80%

**Q.** What about the Activity (Rattus norvegicus [26]) of the same molecule?
**A.** inactive

**Q.** What about the Activity (Rattus norvegicus [27]) of the same molecule?
**A.** >50%
